pIC50: −log10 of the molar value. Activity calls are given as the source filed them. No cut-off for these calls is given here. Where only a bound is given, the exact number is not on record here.

The values that follow come from ChEMBL document CHEMBL2396584, “Semisynthesis, cytotoxicity, antiviral activity, and drug interaction liability of 7-O-methylated analogues of flavonolignans from milk thistle” (Bioorg Med Chem, 2013).

One data set relates to Hepatitis C virus. Put plainly: Antiviral activity against HCV JFH-1 infected in human Huh7.5.1 cells assessed as viral core protein expression at 12.4 to 124.2 uM after 72 hrs by Western blot analysis. It is filed as functional, organism-based. The following applies: Hepacivirus hominis, Huh-7.
On to `COc1cc(O)c2c(c1)O[C@H](c1ccc(O)c3c1[C@@H](CO)[C@H](c1ccc(O)c(OC)c1)O3)[C@@H](O)C2=O`, for which the result was Active.

In the case of `COc1cc([C@@H]2Oc3c(O)ccc([C@H]4Oc5cc(O)cc(O)c5C(=O)[C@@H]4O)c3[C@H]2CO)ccc1O` [ISOSILYCHRISTIN], the outcome was inactive.

Turning to `COc1cc(C2Oc3c(O)cc([C@H]4Oc5cc(O)cc(O)c5C(=O)[C@@H]4O)cc3C2CO)ccc1O` (some centres not stated) [SILICRISTIN], the result was inactive.

For `COc1cc([C@@H]2[C@H]3CO[C@@]4(O)C(=O)[C@@H]2C=C([C@H]2Oc5cc(O)cc(O)c5C(=O)[C@@H]2O)[C@@H]34)ccc1O` [SILIDIANIN], the outcome was inactive.

Another data set has as its system Hepatitis C virus. The data set can be described thus: Antiviral activity against HCV JFH-1 infected in human Huh7.5.1 cells assessed as viral core protein expression at 1.6 to 16.1 uM after 72 hrs by Western blot analysis. Type of data set: functional, organism-based. The following applies: Hepacivirus hominis, Huh-7. (A western blot detects proteins with antibodies after separation by electrophoresis.)
On to `COc1cc(O)c2c(c1)O[C@H](c1ccc3c(c1)O[C@@H](CO)[C@H](c1ccc(O)c(OC)c1)O3)[C@@H](O)C2=O`, for which the result was Active.

With `COc1cc([C@@H]2Oc3ccc([C@H]4Oc5cc(O)cc(O)c5C(=O)[C@@H]4O)cc3O[C@H]2CO)ccc1O` [ISOSILYBIN B], the result was Active.

Another data set deals with Cytochrome P450 2C9 (Homo sapiens, UniProt P11712). The data set can be described thus: Inhibition of CYP2C9 in human liver microsomes using (S)-warfarin as substrate after 30 mins. The following applies: 0.5 h. Type of data set: ADME, Microsome. A general note: Microsomes from liver hold many membrane-bound enzymes, among them those of drug oxidation.
Chain of Cytochrome P450 2C9 (P11712 whole entry): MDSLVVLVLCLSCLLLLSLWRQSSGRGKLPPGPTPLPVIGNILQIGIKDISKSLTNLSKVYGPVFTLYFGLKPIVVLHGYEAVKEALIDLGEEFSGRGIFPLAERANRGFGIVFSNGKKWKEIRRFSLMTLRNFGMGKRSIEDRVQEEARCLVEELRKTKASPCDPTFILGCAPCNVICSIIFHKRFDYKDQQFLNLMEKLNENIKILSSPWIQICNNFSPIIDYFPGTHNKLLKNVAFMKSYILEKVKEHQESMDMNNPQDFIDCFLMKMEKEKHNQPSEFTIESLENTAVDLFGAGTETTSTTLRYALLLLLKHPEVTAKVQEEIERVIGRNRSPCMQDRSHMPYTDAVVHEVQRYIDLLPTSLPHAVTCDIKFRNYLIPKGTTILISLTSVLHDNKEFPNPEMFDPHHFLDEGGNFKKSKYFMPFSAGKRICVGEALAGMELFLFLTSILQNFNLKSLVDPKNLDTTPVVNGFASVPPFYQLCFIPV
Take `COc1cc([C@H]2Oc3ccc([C@H]4Oc5cc(O)cc(O)c5C(=O)[C@@H]4O)cc3O[C@@H]2CO)ccc1O` [ISOSILYBIN A]: the “inhibition (INH)” value was “Not Active”.

A further data set has as its system Hepatitis C virus. Put plainly: Antiviral activity against HCV JFH-1 infected in human Huh7.5.1 cells assessed as viral core protein expression at 0.8 to 8 uM after 72 hrs by Western blot analysis. Type of data set: functional, organism-based. The following applies: Hepacivirus hominis, Huh-7.
For the molecule `COc1cc(O)c2c(c1)O[C@H](c1ccc3c(c1)O[C@@H](c1ccc(O)c(OC)c1)[C@H](CO)O3)[C@@H](O)C2=O`, the result was Active.

On to `COc1cc(O)c2c(c1)O[C@H](c1ccc3c(c1)O[C@H](CO)[C@@H](c1ccc(O)c(OC)c1)O3)[C@@H](O)C2=O`, for which the result was Active.

`COc1cc(O)c2c(c1)O[C@H](C1=C[C@H]3C(=O)[C@]4(O)OC[C@H]([C@H]3c3ccc(O)c(OC)c3)[C@H]14)[C@@H](O)C2=O`: the outcome was Active.

In the case of `COc1cc(O)c2c(c1)O[C@H](c1ccc3c(c1)O[C@H](c1ccc(O)c(OC)c1)[C@@H](CO)O3)[C@@H](O)C2=O`, the result was Active.

System in the next data set: not listed separately
Put plainly: Cytotoxicity against human Huh7.5.1 cells after 72 hrs. Type of data set: functional, cell-based. The following applies: Huh-7, 72 h. A digest of the protocol: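 Huh7.5.1 hepatoma cells were seeded at 10,000 per well and incubated overnight. They were then exposed to nine concentrations from 0 to 62.5 μM. Viability was read after 72 h with an ATPlite assay. Each point was run in three replicates, and IC50 was derived by linear regression.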
Regarding `COc1cc(O)c2c(c1)O[C@H](c1ccc3c(c1)O[C@@H](c1ccc(O)c(OC)c1)[C@H](CO)O3)[C@@H](O)C2=O`, the negative-log IC50 (pIC50) (usually the IC50 on a negative log10 scale, so that one unit is a factor of ten) was 4.90.

`COc1cc(O)c2c(c1)O[C@H](c1ccc3c(c1)O[C@H](CO)[C@@H](c1ccc(O)c(OC)c1)O3)[C@@H](O)C2=O`: the pIC50 was 4.88.

For `COc1cc(O)c2c(c1)O[C@H](c1ccc3c(c1)O[C@@H](CO)[C@H](c1ccc(O)c(OC)c1)O3)[C@@H](O)C2=O`, the pIC50 is 4.74.

`COc1cc(O)c2c(c1)O[C@H](c1cc(O)c3c(c1)[C@@H](CO)[C@H](c1ccc(O)c(OC)c1)O3)[C@@H](O)C2=O` gave a pIC50 of 4.18.

With `COc1cc(O)c2c(c1)O[C@H](c1ccc(O)c3c1[C@@H](CO)[C@H](c1ccc(O)c(OC)c1)O3)[C@@H](O)C2=O`, the negative logarithm of the IC50 (pIC50) was 4.56.

`COc1cc(O)c2c(c1)O[C@H](C1=C[C@H]3C(=O)[C@]4(O)OC[C@H]([C@H]3c3ccc(O)c(OC)c3)[C@H]14)[C@@H](O)C2=O`: the negative logarithm of the IC50 (pIC50) is 5.03.

The molecule `COc1cc(O)c2c(c1)O[C@H](c1ccc3c(c1)O[C@H](c1ccc(O)c(OC)c1)[C@@H](CO)O3)[C@@H](O)C2=O` showed a negative logarithm of the IC50 (pIC50) of 5.02.

In turn, `COc1cc([C@H]2Oc3ccc([C@H]4Oc5cc(O)cc(O)c5C(=O)[C@@H]4O)cc3O[C@@H]2CO)ccc1O` [ISOSILYBIN A] had a negative-log IC50 (pIC50) of 4.10.

Regarding `COc1cc([C@@H]2Oc3ccc([C@H]4Oc5cc(O)cc(O)c5C(=O)[C@@H]4O)cc3O[C@H]2CO)ccc1O` [ISOSILYBIN B], the pIC50 was 4.57.

As for `COc1cc([C@@H]2Oc3c(O)ccc([C@H]4Oc5cc(O)cc(O)c5C(=O)[C@@H]4O)c3[C@H]2CO)ccc1O` [ISOSILYCHRISTIN], the negative-log IC50 (pIC50) was < 3.89.

With `Oc1ccc(/C=C/c2cc(O)cc(O)c2)cc1` [RESVERATROL], the negative-log IC50 (pIC50) was 4.97.

Regarding `COc1cc(C2Oc3c(O)cc([C@H]4Oc5cc(O)cc(O)c5C(=O)[C@@H]4O)cc3C2CO)ccc1O` (some centres not stated) [SILICRISTIN], the pIC50 is < 3.89.

Regarding `COc1cc([C@@H]2[C@H]3CO[C@@]4(O)C(=O)[C@@H]2C=C([C@H]2Oc5cc(O)cc(O)c5C(=O)[C@@H]2O)[C@@H]34)ccc1O` [SILIDIANIN], the negative logarithm of the IC50 (pIC50) is < 3.89.

Take `COc1cc([C@H]2Oc3cc([C@H]4Oc5cc(O)cc(O)c5C(=O)[C@@H]4O)ccc3O[C@@H]2CO)ccc1O` [SILYBIN A]: the pIC50 is 4.10.

Turning to `COc1cc([C@@H]2Oc3cc([C@H]4Oc5cc(O)cc(O)c5C(=O)[C@@H]4O)ccc3O[C@H]2CO)ccc1O` [SILYBIN B], the pIC50 was 4.16.

System in the next data set: not listed separately
Put plainly: Inhibition of UGT in human liver microsomes using 4-methylumbelliferone as substrate after 10 mins by fluorescence analysis. It is filed as ADME, Microsome.
Conditions: not given
A digest of the protocol:
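Pooled human liver microsomes (0.4 mg/mL) were incubated with 4-MU (100 μM), compound at 10 or 100 μM, 0.05% BSA, and 0.1 M Tris–HCl pH 7.5 with 5 mM MgCl2. The reaction was started with UDPGA (4 mM), and 4-MU depletion was followed by fluorescence over 10 min. Vehicle was 0.2% MeOH and diclofenac (400 μM) was the positive control. Data are means ± SD of triplicate incubations.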
For `COc1cc(O)c2c(c1)O[C@H](c1ccc3c(c1)O[C@@H](c1ccc(O)c(OC)c1)[C@H](CO)O3)[C@@H](O)C2=O`, the “inhibition (INH)” value is on record as “Active”.

`COc1cc(O)c2c(c1)O[C@H](C1=C[C@H]3C(=O)[C@]4(O)OC[C@H]([C@H]3c3ccc(O)c(OC)c3)[C@H]14)[C@@H](O)C2=O`: the “inhibition (INH)” value is “Active”.

Consider `COc1cc(O)c2c(c1)O[C@H](c1ccc3c(c1)O[C@H](c1ccc(O)c(OC)c1)[C@@H](CO)O3)[C@@H](O)C2=O`, for which the “inhibition (INH)” value was “Active”.

Take `O=C(O)Cc1ccccc1Nc1c(Cl)cccc1Cl` [DICLOFENAC]: the “inhibition (INH)” value is given as 56%.

Turning to `COc1cc([C@@H]2[C@H]3CO[C@@]4(O)C(=O)[C@@H]2C=C([C@H]2Oc5cc(O)cc(O)c5C(=O)[C@@H]2O)[C@@H]34)ccc1O` [SILIDIANIN], the “inhibition (INH)” value is recorded as “Active”.

Consider `COc1cc([C@H]2Oc3cc([C@H]4Oc5cc(O)cc(O)c5C(=O)[C@@H]4O)ccc3O[C@@H]2CO)ccc1O` [SILYBIN A], for which the “inhibition (INH)” value is given as “Active”.

Consider `COc1cc([C@@H]2Oc3cc([C@H]4Oc5cc(O)cc(O)c5C(=O)[C@@H]4O)ccc3O[C@H]2CO)ccc1O` [SILYBIN B], for which the “inhibition (INH)” value is listed as “Active”.

Another data set has as its system Hepatitis C virus. Put plainly: Antiviral activity against HCV JFH-1 infected in human Huh7.5.1 cells assessed as viral core protein expression at 6 to 60.3 uM after 72 hrs by Western blot analysis. It is filed as functional, organism-based. The following applies: Hepacivirus hominis, Huh-7.
Consider `COc1cc(O)c2c(c1)O[C@H](c1cc(O)c3c(c1)[C@@H](CO)[C@H](c1ccc(O)c(OC)c1)O3)[C@@H](O)C2=O`, for which the outcome was Active.

The subject of another data set is Hepatitis C virus. The data set can be described thus: Antiviral activity against HCV JFH-1 infected in human Huh7.5.1 cells assessed as viral core protein expression at 6.2 to 62.1 uM after 72 hrs by Western blot analysis. The following applies: Hepacivirus hominis, Huh-7. Type of data set: functional, organism-based.
As to `COc1cc([C@H]2Oc3ccc([C@H]4Oc5cc(O)cc(O)c5C(=O)[C@@H]4O)cc3O[C@@H]2CO)ccc1O` [ISOSILYBIN A], the outcome was Active.

Take `COc1cc([C@H]2Oc3cc([C@H]4Oc5cc(O)cc(O)c5C(=O)[C@@H]4O)ccc3O[C@@H]2CO)ccc1O` [SILYBIN A]: the outcome was Active.

Regarding `COc1cc([C@@H]2Oc3cc([C@H]4Oc5cc(O)cc(O)c5C(=O)[C@@H]4O)ccc3O[C@H]2CO)ccc1O` [SILYBIN B], the result was Active.
